Published values pooled from the literature.
NPSR1: Neuropeptide S receptor (NPSR1, Homo sapiens, UniProt Q6W5P4)
NQO2: Ribosyldihydronicotinamide dehydrogenase [quinone] (NQO2, Homo sapiens, UniProt P16083)
GRB2: Growth factor receptor-bound protein 2 (GRB2, Homo sapiens, UniProt P62993)
SLC6A2: Sodium-dependent noradrenaline transporter (SLC6A2, Homo sapiens, UniProt P23975)
MC4R: Melanocortin receptor 4 (MC4R, Homo sapiens, UniProt P32245)
MAP2K5: Dual specificity mitogen-activated protein kinase kinase 5 (MAP2K5, Homo sapiens, UniProt Q13163)

SMILES | target | test | setting | endpoint | value
COc1cccc(C2c3c(ncn(-c4ccc(C#N)cc4)c3=N)Oc3ccc4ccccc4c32)c1 (stereo not shown) | NPSR1 | cAMP, antagonist, TR-FRET |  | IC50 | 5.52 µM
CN1CCN(C2=Nc3cc(Cl)ccc3Nc3ccccc32)CC1 | NQO2 | enzyme activity, inhibitor |  | Ki | 746 µM
Nc1ncnc2c1ncn2[C@@H]1O[C@H](COP(=O)(O)OP(=O)(O)OP(=O)(O)OP(=O)(O)OP(=O)(O)OC[C@H]2O[C@@H](n3cnc4c(N)ncnc43)[C@H](O)[C@@H]2O)[C@@H](O)[C@H]1O | adk (Escherichia coli, UniProt P69441) | binding, ITC |  | Kd | 0.354 µM
CC(C)C[C@H](NC(=O)[C@H](Cc1c[nH]cn1)NC(=O)[C@H](CCCNC(=N)N)NC(=O)[C@H](CCCNC(=N)N)NC(=O)[C@@H](NC(=O)CNC(=O)[C@H](Cc1c[nH]cn1)NC(=O)[C@@H]1CCCN1C(=O)[C@H](CO)NC(=O)[C@@H]1CCCN1)[C@@H](C)O)C(=O)N1CCC[C@H]1C(=O)N[C@@H](CO)C(=O)N1CCC[C@H]1C(=O)N1CCC[C@H]1C(=O)O | GRB2 | binding, NMR | pH 7.6 | Kd | 400 µM
CC(C)(C)c1cc(CN(C(=O)CN(Cc2ccc(Cl)cc2)S(=O)(=O)c2c(F)c(F)c(F)c(F)c2F)c2ccc(C(=O)O)c(O)c2)cc(C(C)(C)C)c1 | Signal transducer and activator of transcription 1-alpha/beta (STAT1, Homo sapiens, UniProt P42224) | cell-free assay, FP |  | Ki | > 60 µM
CCCCN1CCC(COC(=O)c2ccc(N)c(OCF)c2)CC1 | Muscarinic acetylcholine receptor M5 (CHRM5, Homo sapiens, UniProt P08912) | cell-free assay, radioligand |  | Ki | > 10 µM
Nc1ncnc2c1ncn2[C@@H]1O[C@H](COP(=O)(O)OP(=O)(O)OP(=O)(O)O)[C@@H](O)[C@H]1O | dnaA (Escherichia coli, UniProt P03004, V303M) | binding |  | Kd | 0.08 µM
COc1ccc(-c2nsc(NC(=O)[C@@H]3C[C@H]3C)c2C)cc1 | Metabotropic glutamate receptor 3 (GRM3, Homo sapiens, UniProt Q14832) | calcium signal, agonist |  | EC50 | > 25 µM
Cc1c(S(=O)(=O)O)oc2c1C(=O)C(=O)c1c-2ccc2c1CCCC2(C)C | Cholinesterase (BCHE, Homo sapiens, UniProt P06276) | enzyme activity, inhibitor |  | Ki | > 100 µM
O[C@@H]1[C@H](O)[C@@H]2C[C@@H]2[C@H]1n1cnc2c(NCC(c3ccccc3)c3ccccc3)nc(C#Cc3ccccc3)nc21 | SLC6A2 | ligand displacement, radioligand |  | Ki | 5.78 µM
CCN(CC)Cc1cc(Nc2ccnc3cc(Cl)ccc23)ccc1O | NQO2 | enzyme activity, inhibitor |  | Ki | 160 µM
CCCC[C@H](NC(=O)[C@H](CO)NC(=O)[C@H](Cc1ccc(O)cc1)NC(=O)[C@H](CO)NC(C)=O)C(=O)N[C@@H](CCC(=O)O)C(=O)N[C@@H](Cc1c[nH]cn1)C(=O)N[C@@H](C)C(=O)N[C@@H](CCCNC(=N)N)C(=O)N[C@@H](Cc1c[nH]c2ccccc12)C(=O)NCC(=O)N[C@@H](CCCCN)C(=O)N1CCC[C@H]1C(=O)N[C@H](C(=O)NCC(=O)N[C@@H](CCCCN)C(=O)N[C@@H](CCCCN)C(=O)N[C@@H](CCCNC(=N)N)C(N)=O)C(C)C | MC4R | ligand displacement in cells, radioligand |  | Ki | > 1 µM
O=C(O)Cc1ccccc1Nc1c(Cl)cccc1Cl | NQO2 | enzyme activity, inhibitor |  | Ki | > 1000 µM
COc1cccc(C2c3c(ncn(-c4ccccc4Cl)c3=N)Oc3ccc4ccccc4c32)c1 (stereo not shown) | NPSR1 | calcium signal, antagonist |  | IC50 | 5.51 µM
NC(=O)N1c2ccccc2C=Cc2ccccc21 | NQO2 | enzyme activity, inhibitor, absorbance |  | Ki | > 500 µM
COc1ccc(C2c3c(ncn(CCc4ccccc4)c3=N)Oc3ccc4ccccc4c32)cc1OC (stereo not shown) | NPSR1 | calcium signal, antagonist |  | IC50 | > 30 µM
Cc1cnc(-c2ccc(-c3ccc(NC(=O)Nc4c(F)cc(F)cc4F)cc3F)c3c2C(=O)NC3)[nH]1 | MAP2K5 | binding, competition with immobilised ligand |  | Kd | 0.0008 µM
N=c1c2c(ncn1-c1ccccc1)Oc1ccc3ccccc3c1C2c1ccccc1 (stereo not shown) | NPSR1 | calcium signal, antagonist |  | IC50 | 0.69 µM
CC[C@H](C)[C@H](NC(=O)CN)C(=O)N[C@H](C(=O)N[C@@H](CC(N)=O)C(=O)N[C@H](C(=O)N[C@@H](CC(C)C)C(=O)N[C@@H](CCC(N)=O)C(=O)N[C@@H](CCCCN)C(=O)N[C@@H](Cc1ccc(O)cc1)C(=O)N[C@@H](Cc1ccc(O)cc1)C(=O)N[C@@H](CO)C(=O)N[C@@H](CCCNC(=N)N)C(=O)N[C@H](C(=O)N[C@@H](CCCNC(=N)N)C(=O)NCC(=O)NCC(=O)N[C@@H](CCCNC(=N)N)C(=O)N[C@@H](CO)C(=O)N[C@@H](C)C(=O)N[C@H](C(=O)N[C@@H](CC(C)C)C(=O)N[C@@H](CO)C(=O)N[C@H]1CSSC[C@@H](C(=O)N[C@@H](CCCNC(=N)N)C(=O)N[C@@H](CCCNC(=N)N)C(=O)N[C@@H](CCCCN)C(=O)N[C@@H](CCCCN)C(N)=O)NC(=O)[C@H](CO)NC(=O)[C@H](CCCCN)NC(=O)[C@H](CCCNC(=N)N)NC(=O)CNC(=O)[C@H](CCCNC(=N)N)NC(=O)[C@H]([C@@H](C)O)NC(=O)[C@H](CO)NC(=O)[C@H](CO)NC(=O)[C@H](CCCCN)NC(=O)CNC(=O)[C@H]([C@@H](C)CC)NC(=O)[C@H](CCC(N)=O)NC(=O)[C@H](CCC(=O)O)NC(=O)[C@H](CCC(=O)O)NC(=O)[C@H](CCCCN)NC(=O)[C@@H]2CCCN2C(=O)[C@H](CC(C)C)NC1=O)C(C)C)C(C)C)[C@@H](C)O)[C@@H](C)CC | MC4R | ligand displacement in cells |  | Ki | 0.292 µM
N=c1c2c(ncn1CCc1ccccc1)Oc1ccc3ccccc3c1C2c1ccccc1 (stereo not shown) | NPSR1 | cAMP, antagonist, TR-FRET |  | IC50 | 4.87 µM
CCCOC(=O)[C@@]12C[C@@H]1[C@@H](n1cnc3c(NC)nc(C#Cc4ccc(Cl)s4)nc31)[C@H](O)[C@@H]2O | SLC6A2 | ligand displacement, radioligand | cell membranes | Ki | > 10 µM
N=c1c2c(ncn1Cc1ccccc1)Oc1ccc3ccccc3c1C2c1ccccc1 (stereo not shown) | NPSR1 | calcium signal, antagonist |  | IC50 | > 30 µM
Cc1cc(Nc2cc3ncccc3c(N[C@@H]3C[C@H]4CC[C@@H](C3)N4CCC#N)n2)n[nH]1 | MAP2K5 | binding, competition with immobilised ligand |  | Kd | 0.065 µM
COc1cccc(C2c3c(ncn(-c4cccc(C)c4)c3=N)Oc3ccc4ccccc4c32)c1 (stereo not shown) | NPSR1 | cAMP, antagonist, TR-FRET |  | IC50 | 12.2 µM
O=c1ccc2ccccc2o1 | GRB2 | binding, fluorescence |  | Kd | 5.56 µM
